Source: PubChem BioAssay
This is a sample that favours compounds with a hit; in the whole collection about 1.1% have one here.
CAL PDZ FP-1 = inhibitors of human CAL PDZ peptide binding. hit rate 0.02% among 330,000. inhibition, % at 20 µM. Q9HD26. purified CAL PDZ, TMR-peptide fluorescence polarization, 1 h;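 active = highest replicate inhibition of at least 40%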
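Control set: unlabelled peptide and DMSO controls / Material: purified CerCALP PDZ construct / Timing: 1 h incubation at room temperature before polarization reading / Doses: 20 µM, one dose / Detection: fluorescence polarization (mP)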
miR-122 sensor = inhibitors of miR-122 in Huh7 cells; activation (reporter increase), % at 12.5 µM; hit rate 0.3% among 340,000; Huh7 miR-122 Renilla luciferase sensor, 48 h; neutral wells = 0, positive control = 100; AID 602342;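 active = mean replicate activation score at least 90 and every replicate individually at or above 90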;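 note: higher luciferase means less miR-122 activity so hits act as miR-122 inhibitors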
PglD inh = PglD (C. jejuni) enzyme inhibition. purified PglD enzyme, DTNB colorimetric CoA detection. hit rate 0.098% among 360,000. inhibition, % at 12.5 µM. AID 602405; in the data active = inhibition above about 16%, passing the limit was not always enough
Cneo AK release = causes C. neoformans cell lysis; adenylate kinase release luminescence, 4 h; normalised: neutral wells 0, clomiphene wells 100; lysis activity, % at 15 µM; hit rate 0.2% among 360,000;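 active = mean lysis activity across replicates of at least 80%, whatever share of replicates individually reach that level; inactive = mean lysis activity below 80%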
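Material – Cryptococcus neoformans yeast cells · Quantity – 5 × 10^6 yeast cells/mL · Buffer or medium – YPD medium · Compound – single dose · Timing – 4 h static compound exposure, 37 °C, read 1 h post-reagent · Signal – adenylate kinase release luminescence · Read-out basis – lysis from increased AK signal · Benchmarks – Clomiphene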
CAL PDZ FP-2 = blocks peptide binding to the human CAL PDZ domain; inhibition, % at 24.9 µM; purified CAL PDZ, TMR-peptide fluorescence polarization, 1 h; hit rate 0.92% among 300,000;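 active = mean inhibition of at least 30% with at least half of replicates also reaching 30%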
Numbers stand for hits; [ ] = dose if it differs, or a comment.

What do the screens show for `CN1C(=O)CCC1(O)c1ccccc1` (stereo unspecified)?
CAL PDZ FP-1: inactive; miR-122 sensor: inactive; PglD inh: inactive; Cneo AK release: inactive; CAL PDZ FP-2: inactive

How did O=C(CCc1ccc(S(=O)(=O)NC2CCCCC2)cc1)N(Cc1ccccc1)Cc1ccccc1 do in these assays?
CAL PDZ FP-1: inactive; miR-122 sensor: 99; PglD inh: inactive; Cneo AK release: inactive; CAL PDZ FP-2: inactive

What do the screens show for `COc1ccc(CN(C)C[C@@H]2Oc3ccc(NS(=O)(=O)c4ccc(OC)cc4)cc3CC(=O)N([C@@H](C)CO)C[C@@H]2C)cc1`?
miR-122 sensor: inactive; PglD inh: inactive; Cneo AK release: inactive

How did CCCC(C)NS(=O)(=O)c1ccccc1 (stereo unspecified) do in these assays?
CAL PDZ FP-1: inactive; miR-122 sensor: inactive; PglD inh: inactive; Cneo AK release: inactive; CAL PDZ FP-2: inactive

What do the screens show for `O=C(NC1CCCCC1)N[C@@H]1CC[C@@H](CCNS(=O)(=O)c2ccc(Cl)cc2)O[C@H]1CO`?
PglD inh: inactive; Cneo AK release: 94

How did CCCN1CCN(S(=O)(=O)c2ccc3c(c2)CCC(=O)N3)CC1 do in these assays?
CAL PDZ FP-1: inactive; miR-122 sensor: inactive; PglD inh: inactive; Cneo AK release: inactive; CAL PDZ FP-2: 46

Results for CC1=C(C(=O)c2ccccc2)C(c2cccc([N+](=O)[O-])c2)NC(=S)N1 (stereo unspecified) ?
CAL PDZ FP-1: inactive; CAL PDZ FP-2: inactive

Results for Cc1noc(C)c1NC(=O)N(C)C[C@@H]1Oc2ccc(NC(=O)Nc3cccc4ccccc34)cc2CC(=O)N([C@H](C)CO)C[C@H]1C ?
miR-122 sensor: inactive; PglD inh: inactive; Cneo AK release: inactive

How did C[C@H](CO)N1C[C@H](C)[C@@H](CN(C)C)Oc2ncc(C#CCN(C)C)cc2C1=O do in these assays?
miR-122 sensor: inactive; PglD inh: inactive; Cneo AK release: inactive

Results for O=S(=O)(CC(O)CS(=O)(=O)c1ccc(Cl)cc1)c1ccccc1 (stereo unspecified) ?
CAL PDZ FP-1: inactive; CAL PDZ FP-2: 42

Results for COc1ccc(N(CC(=O)NCCSc2ccc(C)cc2)S(=O)(=O)c2ccccc2)c(OC)c1 ?
CAL PDZ FP-1: inactive; PglD inh: inactive; Cneo AK release: inactive; CAL PDZ FP-2: 40

Results for O=C(C[C@@H]1C=C[C@H](NC(=O)C2CC2)[C@H](CO)O1)NCc1ccncc1 ?
PglD inh: inactive; Cneo AK release: inactive

What do the screens show for `CN(Cc1ccc(Cl)s1)C(=O)CNC(=O)CNC(=O)c1ccc(Cl)cc1Cl`?
CAL PDZ FP-1: inactive; Cneo AK release: inactive; CAL PDZ FP-2: inactive

Results for C[C@H]1CCCCO[C@H](CN(C)C(=O)Nc2ccc(F)cc2)[C@@H](C)CN([C@@H](C)CO)C(=O)c2cc(NS(C)(=O)=O)ccc2O1 ?
miR-122 sensor: inactive; PglD inh: inactive; Cneo AK release: inactive

What do the screens show for `CN(c1ccc(OCC(=O)N2CCC(C(N)=O)CC2)cc1)S(=O)(=O)c1cccs1`?
CAL PDZ FP-1: inactive; miR-122 sensor: inactive; PglD inh: inactive; Cneo AK release: inactive; CAL PDZ FP-2: 62

How did C[C@@H]1CN([C@H](C)CO)C(=O)c2cccc(NC(=O)C3CCCCC3)c2O[C@H]1CN(C)S(=O)(=O)c1cccs1 do in these assays?
miR-122 sensor: inactive; PglD inh: inactive; Cneo AK release: inactive

How did COc1cccc2cc(-c3ccnc(N)n3)oc12 do in these assays?
CAL PDZ FP-1: inactive; miR-122 sensor: inactive; PglD inh: inactive; Cneo AK release: inactive; CAL PDZ FP-2: 77

How did CC1(c2ccc3ccccc3c2)NC(=O)N(CC(=O)N2CCN(S(=O)(=O)c3ccccc3F)CC2)C1=O (stereo unspecified) do in these assays?
CAL PDZ FP-1: inactive; PglD inh: inactive; Cneo AK release: inactive

What do the screens show for `Cc1cccc(C)c1NC(=S)N/N=C/c1c(Cl)cccc1Cl`?
CAL PDZ FP-1: inactive; CAL PDZ FP-2: 33

What do the screens show for `COCC(=O)Nc1ccc2c(c1)C(=O)N(C)C[C@@H](OC)[C@H](C)CN(C(=O)COC)[C@H](C)CO2`?
miR-122 sensor: inactive; PglD inh: inactive; Cneo AK release: inactive

Results for COc1cccc(S(=O)(=O)Nc2ccc3c(c2)[C@H]2C[C@H](CC(=O)NCc4cccc(F)c4)O[C@H](CO)[C@H]2O3)c1 ?
miR-122 sensor: inactive; PglD inh: inactive; Cneo AK release: inactive

How did Cc1noc(C)c1S(=O)(=O)N(C)C[C@H]1OCCCC[C@H](C)Oc2ccc(NS(C)(=O)=O)cc2C(=O)N([C@H](C)CO)C[C@@H]1C do in these assays?
miR-122 sensor: inactive; PglD inh: inactive; Cneo AK release: inactive

How did CC(C)c1ccc(S(=O)(=O)Nc2ccc(-n3cnnn3)cc2)cc1 do in these assays?
CAL PDZ FP-1: inactive; miR-122 sensor: 103; PglD inh: inactive; Cneo AK release: inactive

Results for Cc1cc(C)cc(NS(=O)(=O)c2ccc3c(c2)C(C)(C)C(=O)N3C)c1 ?
CAL PDZ FP-1: inactive; miR-122 sensor: 107; PglD inh: inactive; Cneo AK release: inactive; CAL PDZ FP-2: inactive

Results for COc1ccccc1-c1cnc2c(c1)C(=O)N([C@@H](C)CO)C[C@H](C)[C@H](CN(C)Cc1cncnc1)O2 ?
miR-122 sensor: inactive; PglD inh: inactive; Cneo AK release: inactive

Results for COCC(=O)Nc1ccc2c(c1)C(=O)N(C)[C@H]1CC[C@@H](CC(=O)O)O[C@H]1CO2 ?
miR-122 sensor: 262[16.7 µM]; PglD inh: inactive; Cneo AK release: inactive

How did N#C[C@H]1[C@@H](c2ccccc2)[C@H](CO)N1C(=O)Cc1ccccc1 do in these assays?
PglD inh: inactive; Cneo AK release: inactive

How did O=C(NCCc1ccccc1)C1CCN(C2CCN(Cc3ccco3)CC2)CC1 do in these assays?
CAL PDZ FP-1: inactive; PglD inh: inconclusive; Cneo AK release: inactive; CAL PDZ FP-2: 30

Results for C[C@H](CO)N1C[C@H](C)[C@@H](CN(C)Cc2ccc(Oc3ccccc3)cc2)Oc2ccc(NC(=O)Cc3ccccc3)cc2CC1=O ?
miR-122 sensor: inactive; PglD inh: inactive; Cneo AK release: inactive

What do the screens show for `Cc1ccc(N2CCN(CCCN3C(=O)C4CCCN4C3=O)CC2)cc1` (stereo unspecified)?
CAL PDZ FP-1: inactive; CAL PDZ FP-2: 52

How did CC(C)C#Cc1ccc2c(c1)O[C@H](CN(C)C(=O)Cc1ccccn1)[C@H](C)CN([C@H](C)CO)S2(=O)=O do in these assays?
miR-122 sensor: inactive; PglD inh: inactive; Cneo AK release: 101

What do the screens show for `CCOC(=O)C(=CNc1cc(C)nn1-c1ccccc1)C(=O)OCC`?
CAL PDZ FP-1: inactive; miR-122 sensor: inactive; PglD inh: inactive; Cneo AK release: inactive; CAL PDZ FP-2: inactive

What do the screens show for `COCn1c(-c2ccc(OC)cc2)nc2ccccc21`?
miR-122 sensor: inactive; PglD inh: inactive; Cneo AK release: inactive; CAL PDZ FP-2: 107
